How the values were obtained:
[1] = target: Human immunodeficiency virus type 1 reverse transcriptase (Human immunodeficiency virus 1, UniProt Q72547); assay: Inhibition of recombinant HIV-1 reverse transcriptase RNase H domain after 10 mins
Summary of the method: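 Recombinant HIV-1 RT (4.5 pmol) preincubated with compound 10 min at 37 °C. Then added: 3H-RNA/DNA duplex (E. coli RNA polymerase transcript of calf thymus ssDNA, 20,000 cpm) in 50 mM Tris-HCl pH 8.0, 10 mM DTT, 6 mM MgCl2, 80 mM KCl; 10 min at 37 °C. Stopped with cold 10% TCA/0.1 M pyrophosphate; filter-bound radioactivity counted.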

[2] = target: Human immunodeficiency virus type 1 integrase (Human immunodeficiency virus 1, UniProt Q7ZJM1); assay: Inhibition of HIV-1 integrase after 1 hr by immunosorbent assay
Human immunodeficiency virus type 1 integrase, sequence (Q7ZJM1 whole entry): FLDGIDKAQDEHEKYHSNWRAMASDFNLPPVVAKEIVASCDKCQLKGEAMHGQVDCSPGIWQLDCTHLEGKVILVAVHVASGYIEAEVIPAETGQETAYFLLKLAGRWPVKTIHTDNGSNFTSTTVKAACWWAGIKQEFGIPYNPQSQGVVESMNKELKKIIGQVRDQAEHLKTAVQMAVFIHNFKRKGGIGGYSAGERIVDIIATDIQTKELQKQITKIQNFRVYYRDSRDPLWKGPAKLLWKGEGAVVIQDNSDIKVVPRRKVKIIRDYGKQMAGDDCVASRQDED
Summary of the method: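 Overall integration ELISA. Substrate is annealed oligos (7 nM), one 3'-biotin-labelled and one 5'-digoxigenin-labelled, with integrase at […] as written. Reaction 1 h at 37 °C, then immunodetection on avidin-coated plates. IC50 is the mean ± SD of at least three independent experiments.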

[3] = test system: Human immunodeficiency virus 1; assay: Antiviral activity against HIV1 3B infected in human MT4 cells assessed as inhibition of virus-induced cytopathic effect by MTT assay; format: functional, organism-based; conditions: Human immunodeficiency virus 1, 3B
Summary of the method: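 MT-4 cells infected with 100-300 CCID50 of HIV-1 IIIB (dose titrated in MT-4 cells) in the presence of 5-fold serial drug dilutions. Protection from virus-induced cytopathic effect read by MTT reduction to formazan, measured spectrophotometrically.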

[4] = Cytotoxicity against human MT4 cells by MTT assay; format: cell-based
[5] = test system: Human immunodeficiency virus 1; assay: Selectivity ratio of IC50 for recombinant HIV-1 reverse transcriptase RNase H domain to IC50 for HIV-1 integrase

| IC50 ([1]; read-out: IC50) [µM] | IC50 [2] [µM] | Ratio IC50 [5] | Structure (SMILES) | EC50 [3] [µM] | CC50 [4] [µM] | IC50 [1] |
| --- | --- | --- | --- | --- | --- | --- |
| 7.8 | 45.4 | – | CCCCCCc1c(O)n(O)c(=O)c2ccccc12 | > 128 | 128 | – |
| 38.8 | 3.3 | – | CC1C(=O)N(O)C(=O)c2ccccc21 (centres undefined) | > 250 | 250 | – |
| 18.5 | 35.5 | – | CC(C)C1C(=O)N(O)C(=O)c2ccccc21 (centres undefined) | > 122 | 122 | – |
| 33.6 | 1.35 | – | CCCCCC1C(=O)N(O)C(=O)c2ccccc21 (centres undefined) | > 98.3 | 98.3 | – |
| 46.8 | 21.1 | – | CCCC1C(=O)N(O)C(=O)c2ccccc21 (centres undefined) | > 25.4 | 25.4 | – |
| 80 | 3.4 | – | Cc1ccc(CC2C(=O)N(O)C(=O)c3ccccc32)cc1 (centres undefined) | > 5.5 | 5.5 | – |
| 45 | 113 | 0.4 | CCCCCCCc1c(O)n(O)c(=O)c2ccccc12 | – | – | – |
| 14.9 | 39.9 | – | O=c1c2ccccc2c(Cc2ccccc2)c(O)n1O | > 88 | 88 | – |
| 70 | 15.7 | – | CCC1C(=O)N(O)C(=O)c2ccccc21 (centres undefined) | > 250 | 250 | – |
| 38 | 11.4 | – | CCCCCCC1C(=O)N(O)C(=O)c2ccccc21 (centres undefined) | > 4.4 | 4.4 | – |
| 13.2 | 40.2 | – | CCCCC1C(=O)N(O)C(=O)c2ccccc21 (centres undefined) | > 25.4 | 25.4 | – |
| 66.8 | 2.6 | – | O=C1c2ccccc2C(CCCc2ccccc2)C(=O)N1O (centres undefined) | > 5.2 | 5.2 | – |
| 42.7 | 23.2 | – | O=C1c2ccccc2C(Cc2ccc(C(F)(F)F)cc2)C(=O)N1O (centres undefined) | > 6 | 6 | – |

| Structure (SMILES) | IC50 ([1]; read-out: IC50) [µM] | IC50 [2] [µM] | Ratio IC50 [5] | EC50 [3] [µM] | CC50 [4] [µM] | IC50 [1] |
| --- | --- | --- | --- | --- | --- | --- |
| O=C1c2ccccc2C(Cc2ccccc2)C(=O)N1O (centres undefined) | – | 37.7 | – | > 95 | 95 | Not Active |
| O=C1c2ccccc2C(CCc2ccccc2)C(=O)N1O (centres undefined) | – | 27.8 | – | > 30 | 30 | Not Active |

Source: ChEMBL document CHEMBL1667755, “2-hydroxyisoquinoline-1,3(2H,4H)-diones as inhibitors of HIV-1 integrase and reverse transcriptase RNase H domain: influence of the alkylation of position 4” (Eur J Med Chem, 2011)
